Assay results as given in ChEMBL document CHEMBL1147412, “Synthesis and biological activity of new quinoxaline antibiotics of echinomycin analogues” (Bioorg Med Chem Lett, 2004).
In brackets after ≈: the same amount, converted by molar mass.

Key:
HT-29 [1] = assay: Percentage of apoptotic HT-29 cells after 24 H treatment with 10 ug/mL concentration of compound; type: functional, Homo sapiens
Method in brief: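 HT-29 cells exposed to compound at 10 μg/mL for 24 h. Apoptotic cell percentage measured by flow cytometry (FACScan). Mean ± SEM of at least three separate experiments.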

B16 = assay: Inhibitory activity against growth of B16 mouse melanoma cell line was determined by MTT assay; type: functional, cell-based
Method in brief: (§1)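 Exponentially growing cells seeded at 2 × 10^4 ~ 5 × 10^4 cells/well in RPMI-1640, drug-treated, then incubated 72 h. MTT (5 mg/mL stock) added, 4 h at 37 °C. Formazan dissolved in DMSO at rt, absorbance read at 540 nm. IC50 from plot of log drug concentration versus growth rate of treated cells.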

BeWo = assay: Inhibitory activity against growth of BeWO placental tumor cell line was determined by MTT assay; type: functional, cell-based; conditions: Homo sapiens; method in brief: as §1
PANC-1 = assay: Inhibitory activity against growth of PANC-1 tumor cell line was determined by MTT assay; type: functional, cell-based; conditions: Homo sapiens; method in brief: as §1
HT-29 [2] = assay: Inhibitory activity against growth of HT-29 colon tumor cell line was determined by MTT assay; type: functional, cell-based; conditions: Homo sapiens; method in brief: as §1

| IC50 (B16) [µg/mL] | IC50 (PANC-1) [µg/mL] | IC50 (HT-29 [2]) [µg/mL] | Structure (SMILES) | Apoptotic cells (HT-29 [1]) [%] | IC50 (BeWo) [µg/mL] |
| --- | --- | --- | --- | --- | --- |
| 1.4 (≈ 1.27 µM) | 4 (≈ 3.63 µM) | 5 (≈ 4.54 µM) | CC(C)[C@H]1C(=O)OC[C@@H](NC(=O)c2cnc3ccccc3n2)C(=O)N[C@@H](C)C(=O)N(C)[C@H]2CSCSC[C@@H](C(=O)N1C)N(C)C(=O)[C@H](C)NC(=O)[C@H](NC(=O)c1cnc3ccccc3n1)COC(=O)[C@H](C(C)C)N(C)C2=O | 28.9 | 2.7 (≈ 2.45 µM) |
| > 20 | > 20 | > 20 | CC(C)[C@H]1C(=O)OC[C@@H](NC(=O)c2cnc3ccccc3n2)C(=O)N[C@@H](C)C(=O)N(C)[C@H]2CSC[S+]([O-])C[C@@H](C(=O)N1C)N(C)C(=O)[C@H](C)NC(=O)[C@H](NC(=O)c1cnc3ccccc3n1)COC(=O)[C@H](C(C)C)N(C)C2=O (stereo not given in full) |  | > 20 |
| > 20 | > 20 | > 20 | CC(C)[C@H]1C(=O)OC[C@@H](NC(=O)c2cnc3ccccc3n2)C(=O)N[C@@H](C)C(=O)N(C)[C@H]2C[S+]([O-])C[S+]([O-])C[C@@H](C(=O)N1C)N(C)C(=O)[C@H](C)NC(=O)[C@H](NC(=O)c1cnc3ccccc3n1)COC(=O)[C@H](C(C)C)N(C)C2=O (stereo not given in full) |  | > 20 |
| 0.4 (≈ 0.363 µM) | 1.8 (≈ 1.63 µM) | 2.2 (≈ 2 µM) | CS[C@H]1SC[C@H]2C(=O)N(C)[C@@H](C(C)C)C(=O)OC[C@@H](NC(=O)c3cnc4ccccc4n3)C(=O)N[C@@H](C)C(=O)N(C)[C@@H]1C(=O)N(C)[C@@H](C(C)C)C(=O)OC[C@@H](NC(=O)c1cnc3ccccc3n1)C(=O)N[C@@H](C)C(=O)N2C [ECHINOMYCIN] | 47.5 | 1 (≈ 0.908 µM) |

Second part, the molecule before the results:

| Structure (SMILES) | IC50 (B16) [µg/mL] | IC50 (PANC-1) [µg/mL] | IC50 (HT-29 [2]) [µg/mL] | Apoptotic cells (HT-29 [1]) [%] | IC50 (BeWo) [µg/mL] |
| --- | --- | --- | --- | --- | --- |
| CC(C)[C@H]1C(=O)OC[C@@H](NC(=O)c2cnc3ccccc3n2)C(=O)N[C@@H](C)C(=O)N(C)[C@H]2CS(=O)(=O)CS(=O)(=O)C[C@@H](C(=O)N1C)N(C)C(=O)[C@H](C)NC(=O)[C@H](NC(=O)c1cnc3ccccc3n1)COC(=O)[C@H](C(C)C)N(C)C2=O | > 20 | > 20 | > 20 |  | > 20 |
| CC(C)[C@@H]1NC(=O)[C@@H]2CS(=O)(=O)CS(=O)(=O)C[C@H](NC(=O)[C@H](C)NC(=O)[C@H](NC(=O)c3cnc4ccccc4n3)COC1=O)C(=O)N[C@@H](C(C)C)C(=O)OC[C@@H](NC(=O)c1cnc3ccccc3n1)C(=O)N[C@@H](C)C(=O)N2 | > 20 | > 20 | > 20 |  | > 20 |
| CC(C)[C@@H]1NC(=O)[C@@H]2CSCSC[C@H](NC(=O)[C@H](C)NC(=O)[C@H](NC(=O)c3cnc4ccccc4n3)COC1=O)C(=O)N[C@@H](C(C)C)C(=O)OC[C@@H](NC(=O)c1cnc3ccccc3n1)C(=O)N[C@@H](C)C(=O)N2 | > 20 | > 20 | > 20 |  | > 20 |
